The record followed here is ChEMBL document CHEMBL4411337, “2-Aminothiazole Derivatives as Selective Allosteric Modulators of the Protein Kinase CK2. 1. Identification of an Allosteric Binding Site” (J Med Chem, 2019).

Data set [1] addresses T1, Casein kinase II subunit alpha (Homo sapiens, UniProt P68400). The experiment in a line: Inhibition of recombinant human GST-tagged CK2alpha in presence of ATP by radiometric kinase assay.
Target sequence in this assay (P68400 whole entry): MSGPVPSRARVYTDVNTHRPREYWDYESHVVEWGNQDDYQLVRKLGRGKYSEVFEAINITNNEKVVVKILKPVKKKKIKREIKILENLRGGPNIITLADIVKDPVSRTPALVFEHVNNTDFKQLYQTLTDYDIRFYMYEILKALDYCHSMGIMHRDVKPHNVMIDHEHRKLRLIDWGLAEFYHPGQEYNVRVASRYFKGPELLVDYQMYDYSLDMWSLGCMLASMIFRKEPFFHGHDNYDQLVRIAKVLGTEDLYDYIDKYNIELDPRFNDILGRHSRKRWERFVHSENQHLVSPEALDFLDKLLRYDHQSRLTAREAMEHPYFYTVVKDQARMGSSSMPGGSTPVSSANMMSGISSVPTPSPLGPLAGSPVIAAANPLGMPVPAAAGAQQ
For data set [2], the target named is T1, Casein kinase II subunit alpha. The data set can be described thus: Inhibition of recombinant human GST-tagged CK2alpha at 15 uM in presence of varying ATP levels by radiometric kinase assay.
Target sequence in this assay (P68400 whole entry, looked up): as the sequence (P68400 whole entry) above
The target is the same in data set [3]. The data set can be described thus: Inhibition of recombinant human GST-tagged CK2alpha at 15 uM in presence of varying substrate levels by radiometric kinase assay.
Target sequence in this assay (P68400 whole entry, looked up): as the sequence (P68400 whole entry) above
For data set [4], the target named is Casein kinase II alpha/beta (Homo sapiens) (UniProt P67870+P68400). The data set can be described thus: Inhibition of recombinant human GST-tagged CK2alpha2/CK2beta2 at 15 uM in presence of ATP by radiometric kinase assay. It is filed as protein-complex assay.
In data set [5] the target is T1, Casein kinase II subunit alpha. The experiment in a line: Binding affinity to CK2alpha (unknown origin) at 500 uM in presence of kinase inhibitor CX-4945 by STD-based NMR spectroscopy. The method, boiled down:
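STD NMR at 600 MHz and 293 K in PBS pH 7.3 with 10 mM NaCl, 2 mM MgCl2 and 10% D2O. […] On-resonance protein saturation was at 0.6 ppm for 2 s. STD factors were normalized so the highest STD factor is 100%.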
Target sequence in this assay (P68400 whole entry, looked up): as the sequence (P68400 whole entry) above

The target is the same in data set [6]. The data set can be described thus: Mixed-type inhibition of recombinant human GST-tagged CK2alpha in presence of ATP by Lineweaver-Burk plot analysis.
Target sequence in this assay (P68400 whole entry): as above
The target is the same in data set [7]. The data set can be described thus: Non-ATP competitive binding affinity to GST-tagged CK2alpha (unknown origin) assessed as melting temperature at 50 uM by temperature-dependent circular dichroism (reference value: […] degC). A general note: Circular dichroism is widely used to follow secondary structure.
Target sequence in this assay (P68400 whole entry, looked up): as the sequence (P68400 whole entry) above
A short description of data set [8]: Solubility of the compound in water. It is filed as physicochemical. The settings on record: buffer.
The target of data set [9] is T1, Casein kinase II subunit alpha. The experiment in a line: Competitive binding affinity to CK2alpha (1 to 335 residues) (unknown origin) at 10 uM by native mass spectrometry. The method, boiled down: (§1)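 Native nESI-MS of CK2α residues 1–335 (10 μM) after buffer exchange into 0.50 M ammonium acetate pH 8.5 with 5% (v/v) DMSO. […] Capillary was 1.6–2.0 kV, cone 30–90 V, collision 10 V, source 20 °C; CsI calibration. Ligand binding was read from the charge-state spectra.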
Target sequence in this assay (P68400 whole entry, looked up): as the sequence (P68400 whole entry) above

The target is the same in data set [10]. The data set can be described thus: Competitive binding affinity to CK2alpha (1 to 335 residues) (unknown origin) at 10 uM in presence of IP6 by nESI-MS analysis. An outline of the steps: as §1
Target sequence in this assay (P68400 whole entry, looked up): as the sequence (P68400 whole entry) above
Data set [11] has the same target. The experiment in a line: Competitive binding affinity to CK2alpha (1 to 335 residues) (unknown origin) at 10 uM in presence of IP6 by nESI-MS analysis.
Data set [12] has the same target. The experiment in a line: Competitive binding affinity to CK2alpha (1 to 335 residues) (unknown origin) at 10 uM in presence of IP6 by native mass spectrometry. The method, boiled down:
as §1

The target is the same in data set [13]. The experiment in a line: Inhibition of recombinant human GST-tagged CK2alpha at 10 uM in presence of ATP by radiometric kinase assay relative to control. An outline of the steps:
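Radiometric assay of CK2α with 100 μM ATP. Single-concentration percent inhibition at 10 μM relative to control. Values are the mean of ≥2 experiments.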

Data set [14] deals with Homeodomain-interacting protein kinase 2 (Homo sapiens) (UniProt Q9H2X6). The experiment in a line: Inhibition of HIPK2 (unknown origin) assessed as residual activity at 50 uM relative to control. The method, boiled down: (§2)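 Selectivity profiling against a panel of 44 human kinases. For each kinase, ATP was set to that kinase's Km. Values are residual activity in duplicate assays.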

The target in data set [15] is Death-associated protein kinase 3 (Homo sapiens) (UniProt O43293). The experiment in a line: Inhibition of DAPK3 (unknown origin) assessed as residual activity at 50 uM relative to control. The method, boiled down: as §2
In data set [16] the target is Serine/threonine-protein kinase haspin (Homo sapiens) (UniProt Q8TF76). The experiment in a line: Inhibition of haspin (unknown origin) assessed as residual activity at 50 uM relative to control. An outline of the steps:
(§3)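 Profiling panel of 44 human kinases. ATP set to each kinase's Km. Run in duplicate; duplicates within 15–17% of each other.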

Data set [17] addresses Activin receptor type-1 (Homo sapiens) (UniProt Q04771). The data set can be described thus: Inhibition of ALK2 (unknown origin) assessed as residual activity at 50 uM relative to control. The method, boiled down:
as §2

In data set [18] the target is Homeodomain-interacting protein kinase 3 (Homo sapiens) (UniProt Q9H422). The experiment in a line: Inhibition of HIPK3 (unknown origin) assessed as residual activity at 50 uM relative to control. An outline of the steps: as §2
The target in data set [19] is Casein kinase I isoform gamma-1 (Homo sapiens) (UniProt Q9HCP0). The experiment in a line: Inhibition of CK1gamma1 (unknown origin) assessed as residual activity at 50 uM relative to control. An outline of the steps:
as §2

Data set [20] deals with Dual specificity protein kinase CLK1 (Homo sapiens) (UniProt P49759). The experiment in a line: Inhibition of CLK1 (unknown origin) assessed as residual activity at 50 uM relative to control. The method, boiled down:
as §2

Data set [21] addresses Serine/threonine-protein kinase pim-1 (Homo sapiens) (UniProt P11309). The experiment in a line: Inhibition of PIM1 (unknown origin) assessed as residual activity at 50 uM relative to control. The method, boiled down: as §2
The target in data set [22] is Tyrosine-protein kinase ABL1 (Homo sapiens) (UniProt P00519). The experiment in a line: Inhibition of ABL (unknown origin) assessed as residual activity at 50 uM relative to control. The method, boiled down:
as §2

Data set [23] deals with Dual specificity mitogen-activated protein kinase kinase 1 (Homo sapiens) (UniProt Q02750). The data set can be described thus: Inhibition of MEK1 (unknown origin) assessed as residual activity at 50 uM relative to control. The method, boiled down:
as §2

Data set [24] concerns the target Protein kinase C alpha type (Homo sapiens) (UniProt P17252). The experiment in a line: Inhibition of PKCalpha (unknown origin) assessed as residual activity at 50 uM relative to control. The method, boiled down: as §3
Data set [25] addresses Receptor-interacting serine/threonine-protein kinase 2 (Homo sapiens) (UniProt O43353). The data set can be described thus: Inhibition of RIPK2 (unknown origin) assessed as residual activity at 50 uM relative to control. The method, boiled down:
as §3

Data set [26] addresses Dual specificity tyrosine-phosphorylation-regulated kinase 1A (Homo sapiens) (UniProt Q13627). The data set can be described thus: Inhibition of DYRK1A (unknown origin) assessed as residual activity at 50 uM relative to control. The method, boiled down: as §2
Data set [27] has as its target Muscle, skeletal receptor tyrosine-protein kinase (Homo sapiens) (UniProt O15146). The data set can be described thus: Inhibition of MUSK (unknown origin) assessed as residual activity at 50 uM relative to control. The method, boiled down:
as §2

For data set [28], the target named is Ephrin type-A receptor 4 (Homo sapiens) (UniProt P54764). The experiment in a line: Inhibition of EPHA4 (unknown origin) assessed as residual activity at 50 uM relative to control. The method, boiled down:
as §2

Data set [29] addresses Mast/stem cell growth factor receptor Kit (Homo sapiens) (UniProt P10721). The data set can be described thus: Inhibition of cKIT (unknown origin) assessed as residual activity at 50 uM relative to control. The method, boiled down: as §3
The target in data set [30] is Myosin light chain kinase 2, skeletal/cardiac muscle (Homo sapiens) (UniProt Q9H1R3). The experiment in a line: Inhibition of MLCK2 (unknown origin) assessed as residual activity at 50 uM relative to control. An outline of the steps: as §2
Data set [31] has as its target Epidermal growth factor receptor (Homo sapiens) (UniProt P00533). The data set can be described thus: Inhibition of EGFR (unknown origin) assessed as residual activity at 50 uM relative to control. An outline of the steps: as §2
In data set [32] the target is MAP kinase-interacting serine/threonine-protein kinase 1 (Homo sapiens) (UniProt Q9BUB5). The data set can be described thus: Inhibition of MNK1 (unknown origin) assessed as residual activity at 50 uM relative to control. An outline of the steps:
as §2

Data set [33] addresses Platelet-derived growth factor receptor alpha (Homo sapiens) (UniProt P16234). The data set can be described thus: Inhibition of PDGFRalpha (unknown origin) assessed as residual activity at 50 uM relative to control. An outline of the steps:
as §2

Data set [34] has as its target Serine/threonine-protein kinase TBK1 (Homo sapiens) (UniProt Q9UHD2). The data set can be described thus: Inhibition of TBK1 (unknown origin) assessed as residual activity at 50 uM relative to control. The method, boiled down:
as §3

In data set [35] the target is Rho-associated protein kinase 1 (Homo sapiens) (UniProt Q13464). The experiment in a line: Inhibition of ROCK1 (unknown origin) assessed as residual activity at 50 uM relative to control. An outline of the steps:
as §3

Data set [36] has as its target Cyclin-dependent kinase 2/cyclin E1 (Homo sapiens) (UniProt P24864+P24941). The experiment in a line: Inhibition of CDK2/cyclin E (unknown origin) assessed as residual activity at 50 uM relative to control. It counts as protein-complex assay. An outline of the steps:
as §2

Data set [37] concerns the target Dual specificity protein kinase CLK2 (Homo sapiens) (UniProt P49760). The data set can be described thus: Inhibition of CLK2 (unknown origin) assessed as residual activity at 50 uM relative to control. An outline of the steps:
as §2

Data set [38] concerns the target Tyrosine-protein kinase JAK2 (Homo sapiens) (UniProt O60674). The experiment in a line: Inhibition of JAK2 (unknown origin) assessed as residual activity at 50 uM relative to control. The method, boiled down: as §2
The target of data set [39] is Glycogen synthase kinase-3 beta (Homo sapiens) (UniProt P49841). The experiment in a line: Inhibition of GSK3beta (unknown origin) assessed as residual activity at 50 uM relative to control. An outline of the steps: as §2
Data set [40] concerns the target Dual specificity protein kinase CLK3 (Homo sapiens) (UniProt P49761). The experiment in a line: Inhibition of CLK3 (unknown origin) assessed as residual activity at 50 uM relative to control. An outline of the steps:
as §2

Data set [41] concerns the target Serine/threonine-protein kinase Chk2 (Homo sapiens) (UniProt O96017). The data set can be described thus: Inhibition of CHK2 (unknown origin) assessed as residual activity at 50 uM relative to control. The method, boiled down:
as §2

Data set [42] addresses Dual specificity protein kinase CLK4 (Homo sapiens) (UniProt Q9HAZ1). The data set can be described thus: Inhibition of CLK4 (unknown origin) assessed as residual activity at 50 uM relative to control. An outline of the steps:
as §2

In data set [43] the target is Cyclin-dependent kinase 1/cyclin B1 (Homo sapiens) (UniProt P06493+P14635). The data set can be described thus: Inhibition of CDK1/cyclin B (unknown origin) assessed as residual activity at 50 uM relative to control. It counts as protein-complex assay. The method, boiled down:
as §2

The source made the active and inactive calls. The calls are words filed in the database; no cut-off is given here.

Sequence of Mast/stem cell growth factor receptor Kit (Homo sapiens) (P10721 whole entry): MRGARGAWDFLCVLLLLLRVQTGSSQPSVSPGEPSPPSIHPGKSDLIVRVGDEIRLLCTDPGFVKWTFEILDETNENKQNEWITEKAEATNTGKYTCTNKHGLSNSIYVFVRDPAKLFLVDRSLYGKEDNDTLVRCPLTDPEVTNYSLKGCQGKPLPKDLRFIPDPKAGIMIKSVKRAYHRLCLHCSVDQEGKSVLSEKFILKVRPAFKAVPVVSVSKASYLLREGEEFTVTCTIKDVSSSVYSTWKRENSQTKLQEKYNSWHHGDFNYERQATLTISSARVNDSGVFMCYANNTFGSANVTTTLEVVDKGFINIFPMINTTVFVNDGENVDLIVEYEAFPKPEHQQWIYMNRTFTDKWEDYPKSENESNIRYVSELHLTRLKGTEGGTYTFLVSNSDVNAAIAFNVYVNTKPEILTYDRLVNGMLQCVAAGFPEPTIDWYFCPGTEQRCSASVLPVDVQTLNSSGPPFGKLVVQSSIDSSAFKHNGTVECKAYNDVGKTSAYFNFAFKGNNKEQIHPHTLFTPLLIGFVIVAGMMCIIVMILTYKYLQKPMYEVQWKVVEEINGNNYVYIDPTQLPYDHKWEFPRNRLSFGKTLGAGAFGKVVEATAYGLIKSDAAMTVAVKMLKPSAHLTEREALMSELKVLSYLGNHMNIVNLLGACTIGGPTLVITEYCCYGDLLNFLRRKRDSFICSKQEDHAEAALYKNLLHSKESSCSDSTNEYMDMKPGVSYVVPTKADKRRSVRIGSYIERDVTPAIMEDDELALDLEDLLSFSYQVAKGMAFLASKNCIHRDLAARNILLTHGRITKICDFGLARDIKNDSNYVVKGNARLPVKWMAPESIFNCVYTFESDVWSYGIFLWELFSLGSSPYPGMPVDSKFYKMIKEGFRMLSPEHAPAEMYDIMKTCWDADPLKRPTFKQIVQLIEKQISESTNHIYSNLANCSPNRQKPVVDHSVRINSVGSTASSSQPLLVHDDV
Sequence of Serine/threonine-protein kinase pim-1 (Homo sapiens) (P11309 whole entry, looked up): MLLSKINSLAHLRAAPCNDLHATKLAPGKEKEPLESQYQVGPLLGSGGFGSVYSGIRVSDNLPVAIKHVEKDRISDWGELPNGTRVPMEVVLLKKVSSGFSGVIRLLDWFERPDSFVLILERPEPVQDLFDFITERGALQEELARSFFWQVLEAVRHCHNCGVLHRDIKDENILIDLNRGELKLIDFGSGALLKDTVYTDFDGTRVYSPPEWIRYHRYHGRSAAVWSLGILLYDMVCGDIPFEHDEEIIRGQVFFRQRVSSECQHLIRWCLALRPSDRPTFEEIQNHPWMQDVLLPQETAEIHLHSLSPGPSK
Sequence of Glycogen synthase kinase-3 beta (Homo sapiens) (P49841 whole entry, looked up): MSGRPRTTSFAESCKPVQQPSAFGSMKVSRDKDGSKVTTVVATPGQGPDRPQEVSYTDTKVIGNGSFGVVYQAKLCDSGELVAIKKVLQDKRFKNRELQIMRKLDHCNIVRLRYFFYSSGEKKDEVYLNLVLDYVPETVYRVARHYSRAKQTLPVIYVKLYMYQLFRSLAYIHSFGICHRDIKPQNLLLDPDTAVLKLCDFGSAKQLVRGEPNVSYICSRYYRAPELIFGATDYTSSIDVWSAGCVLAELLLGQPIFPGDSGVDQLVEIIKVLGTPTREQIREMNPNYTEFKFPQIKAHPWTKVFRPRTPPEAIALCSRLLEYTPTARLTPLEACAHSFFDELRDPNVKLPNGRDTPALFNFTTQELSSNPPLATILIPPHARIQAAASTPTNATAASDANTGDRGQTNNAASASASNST
Sequence of Dual specificity mitogen-activated protein kinase kinase 1 (Homo sapiens) (Q02750 whole entry): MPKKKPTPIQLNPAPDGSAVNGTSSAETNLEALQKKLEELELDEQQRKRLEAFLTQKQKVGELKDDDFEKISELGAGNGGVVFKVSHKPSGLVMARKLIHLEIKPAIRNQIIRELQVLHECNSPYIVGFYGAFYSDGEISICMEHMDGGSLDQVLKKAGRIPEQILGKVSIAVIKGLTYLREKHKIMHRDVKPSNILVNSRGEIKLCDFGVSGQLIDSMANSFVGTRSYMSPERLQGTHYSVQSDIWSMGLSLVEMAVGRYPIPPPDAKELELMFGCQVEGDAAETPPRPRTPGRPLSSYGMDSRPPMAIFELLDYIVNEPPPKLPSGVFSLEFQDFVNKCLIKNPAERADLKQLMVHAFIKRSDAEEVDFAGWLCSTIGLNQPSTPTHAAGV
Sequence of Dual specificity protein kinase CLK2 (Homo sapiens) (P49760 whole entry, looked up): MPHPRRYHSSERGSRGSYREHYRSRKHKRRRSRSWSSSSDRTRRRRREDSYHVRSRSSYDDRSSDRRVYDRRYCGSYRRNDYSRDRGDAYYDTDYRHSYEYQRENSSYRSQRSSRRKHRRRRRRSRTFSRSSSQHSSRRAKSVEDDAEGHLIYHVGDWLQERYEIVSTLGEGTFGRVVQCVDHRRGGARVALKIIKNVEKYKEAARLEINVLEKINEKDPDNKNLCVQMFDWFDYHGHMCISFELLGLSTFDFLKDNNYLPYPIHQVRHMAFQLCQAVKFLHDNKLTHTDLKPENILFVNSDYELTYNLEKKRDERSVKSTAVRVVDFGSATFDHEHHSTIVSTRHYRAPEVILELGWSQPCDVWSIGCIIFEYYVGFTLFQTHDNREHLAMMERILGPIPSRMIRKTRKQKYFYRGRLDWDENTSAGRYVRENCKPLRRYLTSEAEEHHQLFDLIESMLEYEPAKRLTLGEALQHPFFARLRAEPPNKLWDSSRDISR
Sequence of Death-associated protein kinase 3 (Homo sapiens) (O43293 whole entry, looked up): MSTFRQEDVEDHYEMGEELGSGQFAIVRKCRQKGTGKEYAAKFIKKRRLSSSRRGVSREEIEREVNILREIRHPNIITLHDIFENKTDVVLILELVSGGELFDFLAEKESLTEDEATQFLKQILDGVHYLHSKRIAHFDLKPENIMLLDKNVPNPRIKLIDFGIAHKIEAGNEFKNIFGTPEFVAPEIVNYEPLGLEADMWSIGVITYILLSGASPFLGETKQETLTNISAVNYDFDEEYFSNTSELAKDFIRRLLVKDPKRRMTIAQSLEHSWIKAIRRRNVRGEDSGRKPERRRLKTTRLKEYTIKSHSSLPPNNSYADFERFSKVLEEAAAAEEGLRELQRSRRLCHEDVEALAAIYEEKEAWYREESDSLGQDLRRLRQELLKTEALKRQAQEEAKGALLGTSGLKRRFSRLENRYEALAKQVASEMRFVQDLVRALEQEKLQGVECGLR
Sequence of Serine/threonine-protein kinase haspin (Homo sapiens) (Q8TF76 whole entry): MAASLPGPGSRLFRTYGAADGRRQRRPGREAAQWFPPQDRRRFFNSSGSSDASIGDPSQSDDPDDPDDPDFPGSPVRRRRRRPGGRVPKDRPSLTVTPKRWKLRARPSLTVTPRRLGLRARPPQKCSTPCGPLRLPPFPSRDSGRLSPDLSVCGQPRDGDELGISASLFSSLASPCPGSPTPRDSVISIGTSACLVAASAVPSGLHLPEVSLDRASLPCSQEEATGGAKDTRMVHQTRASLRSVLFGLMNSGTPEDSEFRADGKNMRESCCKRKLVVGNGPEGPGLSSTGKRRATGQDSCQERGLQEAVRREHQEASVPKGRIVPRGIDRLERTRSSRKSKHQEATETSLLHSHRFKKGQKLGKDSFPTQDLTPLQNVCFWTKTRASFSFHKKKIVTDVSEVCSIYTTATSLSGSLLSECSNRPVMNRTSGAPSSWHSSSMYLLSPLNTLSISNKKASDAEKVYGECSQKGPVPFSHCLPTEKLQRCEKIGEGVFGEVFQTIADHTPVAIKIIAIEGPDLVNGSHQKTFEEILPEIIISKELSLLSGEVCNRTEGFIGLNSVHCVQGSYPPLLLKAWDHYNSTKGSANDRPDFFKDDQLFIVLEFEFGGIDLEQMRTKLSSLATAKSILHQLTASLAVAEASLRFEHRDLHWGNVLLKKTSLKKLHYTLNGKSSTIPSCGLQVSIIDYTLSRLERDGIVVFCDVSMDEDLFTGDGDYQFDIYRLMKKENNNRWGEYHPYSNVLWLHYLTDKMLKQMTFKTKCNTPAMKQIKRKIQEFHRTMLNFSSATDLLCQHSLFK

In the case of `O=C(O)c1cccc(Nc2nc(-c3cccc([N+](=O)[O-])c3)cs2)c1`, the IC50 in data set [1] stood at 27.7 µM. In addition, the inhibition entry in data set [2], in [3] and in [4] was “Active” each time.

Turning to `O=C(O)c1ccc(Nc2nc(-c3ccccc3)cs2)cc1`, the result in data set [5], in [9], in [10] and in data set [11] was Active. The IC50 in [1] stood at 9 µM. Besides, the Ki in data set [6] was 1.1 µM. Besides, the Tm in data set [7] worked out at 50.3 °C. For the same compound, the solubility result in [8] was “Soluble”. Moreover, the result in [12] was inactive.

For `O=C(O)c1ccc(Nc2nccs2)cc1`, the inhibition in data set [13] was 0%.

Regarding `O=C(O)c1ccc(Nc2nc(-c3cccc(Br)c3)cs2)cc1`, the Activity in [14] was 57%; in [15], 104%; in data set [16] it was 55%; in data set [17] it was 34%; in data set [18], 82%; in data set [19], 31%. Also, the Activity came out at 80% in data set [20]; 57% in data set [21]; 69% in [22]; 95% in data set [23]; 92% in data set [24]; 86% in data set [25]. Besides, the Activity was 79% in [26]; 90% in data set [27]; 27% in data set [28]; 116% in data set [29]; 39% in [30]; 106% in [31]. Moreover, the Activity in data set [32] was found to be 101%; in [33], 102%; in data set [34] it was 75%; in data set [35] it was 107%; in [36], 107%; in [37], 67%. Moreover, the Activity in data set [38] is 98%; in data set [39], 29%; in [40] it was 86%; in [41], 72%; in [42], 39%; in data set [43], 78%.

With `COC(=O)c1ccc(Nc2nc(-c3cccc([N+](=O)[O-])c3)cs2)cc1`, the inhibition in data set [13] was 9%.

For the compound `O=[N+]([O-])c1cccc(-c2csc(Nc3ccccc3)n2)c1`, the inhibition in [13] is 27%.

For the compound `O=C(O)c1ccc(Nc2nc(-c3ccccn3)cs2)cc1`, in data set [8], the solubility result was “Soluble”.

As a reminder, the IC50 is the concentration needed to halve the response being measured. One may read the inhibition as the drop in the measured response relative to a control, in per cent. A word on the Ki: it is the equilibrium dissociation constant of an inhibitor or competing ligand from its target.
